Calls of active or inactive are those of the source. The rule behind the calls is not given here.
What was measured:
Trypanothione reductase = Trypanothione reductase (Trypanosoma cruzi, UniProt P28593); test: Uncompetitive inhibition of Trypanosoma cruzi trypanothione reductase using […] as substrate at pH 7.5 in presence of NADPH by photometric method
Outline: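 Reactions started with NADPH; compound-free reactions serve as control. Initial rates were plotted against TS₂ concentration and Ki was taken as the mean of at least three independent data sets, within ±10%.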

[1] = Selectivity index, ratio of EC50 for cytotoxicity against human HeLa cells to IC50 for anti-parasitic activity against Trypanosoma cruzi Dm28c epimastigotes; type: toxicity, cell-based; settings: read-out: Selectivity Index
Outline: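 HeLa crystal violet EC50 (24 h) divided by epimastigote IC50 (resazurin, 48 h growth).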

HeLa = test: Cytotoxicity against human HeLa cells measured after 24 hrs by crystal violet staining based assay; type: cell-based
Outline: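 HeLa cells seeded at 2.5 x 10⁴ cells/well in DMEM with 2% FBS, 24 h at 37°C, 5% CO₂. Medium replaced with compound, eight serial dilutions in duplicate, 24 h at 37°C. Cells fixed and stained with 0.75% crystal violet in 40% methanol for 10 min. Dye dissolved in 20% acetic acid and read at 540 nm, triplicate means. Untreated cells are the negative control.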

Trypanosoma cruzi [2] = test: Anti-parasitic activity against Trypanosoma cruzi Dm28c epimastigotes in logarithmic phase measured after 24 to 48 hrs by resazurin assay; type: functional
Outline: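 Log-phase Dm28c epimastigotes at 1x10⁶ cells/ml in PBS plus 2% (w/v) glucose. Derivatives added at 0.1-100 µM final. Incubation 24-48 h, then viability read by resazurin. DMSO-only wells serve as negative control. Resazurin is also run with compound but no parasites. IC50 is the mean of at least three independent experiments, reproducible within ±10%.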

Trypanosoma cruzi [3] = test: Potency index, ratio of nifurtimox IC50 to test compound IC50 for Trypanosoma cruzi Dm28c epimastigotes in logarithmic phase; type: functional
[4] = biological target: Trypanothione reductase (Trypanosoma cruzi) (UniProt P28593); test: Inhibition of Trypanosoma cruzi trypanothione reductase at 100 uM using […] as substrate at pH 7.5 in presence of NADPH by photometric method; settings: TDE = time-dependent effect
Trypanosoma cruzi [5] = test: Anti-parasitic activity against Trypanosoma cruzi Dm28c epimastigotes in logarithmic phase assessed as morphological changes at 30 uM measured after 48 hrs by resazurin assay; type: functional

Sequence of Trypanothione reductase (Trypanosoma cruzi) (P28593 whole entry, looked up): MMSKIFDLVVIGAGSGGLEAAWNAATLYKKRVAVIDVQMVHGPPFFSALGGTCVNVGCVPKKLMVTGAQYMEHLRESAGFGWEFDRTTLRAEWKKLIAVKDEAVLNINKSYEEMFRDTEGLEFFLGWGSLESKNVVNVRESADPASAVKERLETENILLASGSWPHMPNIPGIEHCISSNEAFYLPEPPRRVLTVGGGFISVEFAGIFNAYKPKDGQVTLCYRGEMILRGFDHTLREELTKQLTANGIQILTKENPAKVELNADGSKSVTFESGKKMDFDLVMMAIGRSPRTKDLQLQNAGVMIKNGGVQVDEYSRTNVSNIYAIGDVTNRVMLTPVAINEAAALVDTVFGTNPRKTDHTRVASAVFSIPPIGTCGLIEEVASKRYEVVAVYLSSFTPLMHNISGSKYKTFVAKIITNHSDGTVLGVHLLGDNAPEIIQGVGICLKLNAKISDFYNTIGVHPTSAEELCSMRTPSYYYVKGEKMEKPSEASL
Sequence of Trypanothione reductase (P28593 whole entry): as the sequence (P28593 whole entry, looked up) above

| SMILES | Ki (Trypanothione reductase) [µM] | IC50 (Trypanosoma cruzi [2]) [µM] | inhibition [4] | selectivity ratio [1] | EC50 (HeLa) [µM] | Ratio IC50 (Trypanosoma cruzi [3]) | Activity (Trypanosoma cruzi [5]) |
| --- | --- | --- | --- | --- | --- | --- | --- |
| O=C(c1ccc([N+](=O)[O-])o1)N(Cc1ccccc1)Cc1ccccc1 | 68 | 1.1 | Tde | 70.1 | 78 | 4 |  |
| CC(C)(C)NC(=O)c1ccc([N+](=O)[O-])o1 | 313 | 35 |  |  |  |  |  |
| O=C(O)c1ccc([N+](=O)[O-])o1 |  |  | Tde |  |  |  | inactive |
| O=C(c1ccc([N+](=O)[O-])o1)N1CCCC1 | 187 | 64 |  |  |  |  |  |
| CN(C)CCNC(=O)c1ccc([N+](=O)[O-])o1 | 136 | 36 |  |  |  |  |  |
| O=C(NCc1ccccc1)c1ccc([N+](=O)[O-])o1 | 61 | 15 | Tde | 8.2 | 123 |  |  |
| CCCNC(=O)c1ccc([N+](=O)[O-])o1 | 336 | 17 |  | 8.8 | 150 |  |  |
| CC(C)NC(=O)c1ccc([N+](=O)[O-])o1 | 414 | 18 |  | 11.7 | 211 |  |  |

The next lines start with results.

| Ki (Trypanothione reductase) [µM] | IC50 (Trypanosoma cruzi [2]) [µM] | inhibition [4] | SMILES | selectivity ratio [1] | EC50 (HeLa) [µM] | Ratio IC50 (Trypanosoma cruzi [3]) | Activity (Trypanosoma cruzi [5]) |
| --- | --- | --- | --- | --- | --- | --- | --- |
| 1180 | 23 |  | CCC(C)NC(=O)c1ccc([N+](=O)[O-])o1 (configuration not stated) | 7.2 | 165 |  |  |
| 245 | 4 |  | CC1CS(=O)(=O)CCN1/N=C/c1ccc([N+](=O)[O-])o1 (configuration not stated) [NIFURTIMOX] | 68 | 272 |  |  |
| 118 | 19 | Tde | CN(C)CCCNC(=O)c1ccc([N+](=O)[O-])o1 | 3.9 | 74 |  |  |
| 315 | 26 |  | CCCCNC(=O)c1ccc([N+](=O)[O-])o1 | 5.8 | 152 |  |  |
| 183 | 19.6 |  | CCCN(CCC)C(=O)c1ccc([N+](=O)[O-])o1 |  |  |  |  |
| 282 | 103 |  | O=C(c1ccc([N+](=O)[O-])o1)N1CCCCC1 |  |  |  |  |
| 128 | 25 |  | CCN(CC)CCCNC(=O)c1ccc([N+](=O)[O-])o1 | 4 | 100 |  |  |
